FGF22 binding: FGF22 (human) thermal shift binding; Q9HCT0; AID 651658; activity (Tm shift, normalised), % at 9.99 µM; actives 1.5% (n = 340,000); recombinant FGF22 thermal shift, SYPRO orange fluorescence; percent of sucrose octasulfate shift, DMSO zero;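 active = mean Tm shift, scaled 0 neutral to 100 positive control, at about 1.3% or above, every replicate too, limit read from the data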
Target sequence (Q9HCT0 whole entry, looked up): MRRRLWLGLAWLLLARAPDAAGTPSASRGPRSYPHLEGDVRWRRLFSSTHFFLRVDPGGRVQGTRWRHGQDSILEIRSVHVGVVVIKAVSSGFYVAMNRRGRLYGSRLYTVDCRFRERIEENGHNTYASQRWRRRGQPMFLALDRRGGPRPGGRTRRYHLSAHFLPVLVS
Efflux pump mplx: inhibitors of Candida antifungal efflux pumps expressed in yeast | S. cerevisiae Candida pump triplex, Nile Red efflux | inhibition, % at 10 µM | actives 0.44% (n = 330,000);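 active = plate passing quality check with inhibition over a set limit, or well fluorescence over plate mean plus 4 SD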;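 also: Nile Red retained in pooled yeast measured as flow cytometry median fluorescence; 0% = buffer negative control and 100% = Enniatin B positive control; higher means more Nile Red kept so more efflux inhibition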
ARFGAP1 inh: rat ARFGAP1 inhibition | inhibition, % at 16.5 µM | Q62848 | Arfgap1-stimulated ARF1 GTP hydrolysis, GDP FP detection | AID 651572 | actives 0.26% (n = 360,000);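 active = inhibition above a per-plate limit, mean inhibition of low control wells plus 3 SD, cut at about 25% in these data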;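 also: 0% = DMSO wells with enzyme and 100% = wells lacking Arfgap1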
Target sequence (Q62848 1-136 limits assumed): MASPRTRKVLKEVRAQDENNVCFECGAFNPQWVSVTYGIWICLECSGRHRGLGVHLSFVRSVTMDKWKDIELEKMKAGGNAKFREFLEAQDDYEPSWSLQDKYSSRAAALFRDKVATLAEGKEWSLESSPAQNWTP
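Replicates: Single well per compound | Assay system: Truncated rat Arfgap1 GAP domain | Control set: No-Arfgap1 wells (100%) versus DMSO full-reaction wells (0%) | Times: Enzyme reaction 120 min at 25 °C after 20 min preincubation | Reagent: Human ARF1(Δ1-17)-GTP substrate | Measured by: Tracer-displacement fluorescence polarization with EDTA stop, 620/688 nm | Measure: Percent inhibition of Arfgap1-stimulated GTP hydrolysis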
Rtt109 HAT inh: inhibitors of Candida albicans Rtt109/Vps75 histone acetyltransferase; Q5AAJ8; purified Rtt109/Vps75, ThioGlo CoA-SH fluorescence, 4 h; inhibition, % at 34.9 µM; actives 0.16% (n = 330,000); AID 540336;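 active = inhibition of at least 50% in every replicate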
Target sequence (Q5AAJ8 whole entry, looked up): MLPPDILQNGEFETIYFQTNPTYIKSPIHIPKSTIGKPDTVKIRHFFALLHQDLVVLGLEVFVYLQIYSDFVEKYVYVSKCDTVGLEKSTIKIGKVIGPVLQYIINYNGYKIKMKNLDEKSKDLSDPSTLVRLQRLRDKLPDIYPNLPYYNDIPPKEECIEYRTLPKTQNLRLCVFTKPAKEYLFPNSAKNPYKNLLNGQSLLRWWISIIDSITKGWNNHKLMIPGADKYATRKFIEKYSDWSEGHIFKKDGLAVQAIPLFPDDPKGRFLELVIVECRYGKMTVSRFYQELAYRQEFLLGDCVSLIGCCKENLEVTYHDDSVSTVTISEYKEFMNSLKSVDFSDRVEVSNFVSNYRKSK
ASAP1 GAP inh: ASAP1 ArfGAP inhibition; Q9ULH1; ASAP1-stimulated ARF1 GTP hydrolysis, GDP FP detection; actives 0.19% (n = 360,000); inhibition, % at 16.5 µM; in the data active = inhibition above about 25%;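 also: 0% = vehicle with enzyme and substrate and 100% = no enzyme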
Yeast cmpd fluor: counter-screen for efflux pump inhibitors: compound fluorescence | actives 4% (n = 1,700) | fluorescence ratio to DMSO, % at 10 µM | shares compounds with Efflux pump mplx | S. cerevisiae AD/pABC3, flow cytometry;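 active = fluorescence ratio to DMSO above its plate's cutoff, the plate mean ratio plus 5 SD, cut at about 210% in these data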;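 also: unstained yeast with no Nile Red so the signal is compound autofluorescence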
Mdr1 pump inh: Candida Mdr1 efflux pump inhibition; inhibition, % at 10 µM; AID 588518; shares compounds with Efflux pump mplx; S. cerevisiae AD/CaMDR1, Nile Red efflux, flow cytometry; actives 1% (n = 1,700); in the data active = inhibition above about 26%;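 also: 0% = DMSO vehicle and 100% = reference inhibitor; higher means more Nile Red retained so more efflux inhibition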
CaCdr2 efflux inh: inhibitors of Candida albicans Cdr2 efflux pump; shares compounds with Efflux pump mplx; S. cerevisiae AD/CaCDR2, Nile Red retention, flow cytometry; Nile Red retention ratio vs DMSO, % at 10 µM; actives 4% (n = 1,700); in the data active = Nile Red retention ratio vs DMSO above about 190%;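 also: higher ratio means more blocking of Cdr2 efflux of the dye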
Cdr1 pump inh: Candida Cdr1 efflux pump inhibition. shares compounds with Efflux pump mplx. S. cerevisiae AD/CaCDR1, Nile Red efflux, flow cytometry. inhibition, % at 10 µM. actives 1% (n = 1,700);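 active = inhibition above the screen-wide mean plus twice its standard deviation, cut at about 32% in these data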
Numbers without * were called inactive; . = no result shown. A selection: hits, their analogues and other compounds. The true share with any hit is near 1.9%.

SMILES	FGF22 binding	Efflux pump mplx	ARFGAP1 inh	Rtt109 HAT inh	ASAP1 GAP inh	Yeast cmpd fluor	Mdr1 pump inh	CaCdr2 efflux inh	Cdr1 pump inh
O=C(CCCc1ccccc1)Nc1cccc([N+](=O)[O-])c1	0.9	0.8*	-1.2	12.7	11.6	100.2	-0.1	122.6	0.1
Cn1cnnc1Sc1ccc(C(F)(F)F)cc1[N+](=O)[O-]	0.0	0.1	-11.2	-9.4	-1.5	.	.	.	.
COc1cc(C(C(=O)NC2CCCC2)N(C(=O)c2snc(C(N)=O)c2N)C2CCCC2)cc(OC)c1OC (stereo unspecified)	41.1	-0.2	7.7	4.1	-1.9	.	.	.	.
S=C(NCc1ccccc1)N1CCc2ccccc2C1	-0.1	0.0	1.5	0.9	8.4	93.3	0.0	100.1	0.2
Nc1cc2c(cc1C(=O)c1cccc(Br)c1)OCCO2	.	0.6*	-8.1	-1.6	5.6	100.2	-0.3	103.6	0.2
Cc1ccc(C)c(C(=O)COC(=O)c2ccc(C)c(S(=O)(=O)N3CCOCC3)c2)c1	0.3	1.1*	4.4	6.3	-4.3	86.5	0.0	95.4	-0.3
O=c1oc2ccccc2c2c1C(c1ccc(Cl)cc1)Nc1ccc3ccccc3c1-2 (stereo unspecified)	.	1.0*	-1.9	-5.4	3.4	103.4	-0.2	114.4	0.5
Cn1cc(P(=S)(N2CCOCC2)N2CCOCC2)cc1P(=S)(N1CCOCC1)N1CCOCC1	-0.2	0.0	-9.7	11.2	10.7	.	.	.	.
Cc1noc(C)c1NC(=O)Nc1cccc2c1O[C@@H](CN(C)Cc1ccc(Cl)c(Cl)c1)[C@H](C)CN([C@@H](C)CO)C2=O	0.4	.	.	.	.	.	.	.	.
CCOC(=O)c1c(C)c(C)n(Cc2cccc(OC)c2OC)c1C	0.3	13.8*	1.3	5.2	9.5	97.2	-0.2	86.9	0.0
CCCCOc1ccc(NC2=NC3(CCCC3)N=C(N)N2)cc1	.	0.6*	2.5	14.4	-11.2	101.8	0.1	114.1	-0.1
COCC#Cc1ccc2c(c1)O[C@@H](CN(C)C(=O)c1ccccc1)[C@H](C)CN([C@H](C)CO)S2(=O)=O	-0.6	.	.	.	.	.	.	.	.
O=C(COC(=O)c1ccc(Cl)nc1)NC(=O)c1ccccc1	0.1	0.6*	6.9	2.3	-5.5	110.0	0.0	112.3	0.1
Cc1cc(C)c(S(=O)(=O)Nc2ccc(O)c(Sc3ncn[nH]3)c2)c(C)c1	0.2	11.1*	1.3	5.3	11.3	103.0	-0.2	91.4	-0.1
COc1ccc(-c2cnc3c(c2)C(=O)N([C@H](C)CO)C[C@H](C)[C@H](CN(C)C(=O)Nc2ccccc2)O3)cc1	-0.1	.	.	.	.	.	.	.	.
C[C@@H]1CN([C@@H](C)CO)C(=O)c2cc(NS(=O)(=O)c3ccc(Cl)cc3)ccc2O[C@H]1CN(C)Cc1ccc(Cl)c(Cl)c1	-0.4	.	.	.	.	.	.	.	.
N#C/C(=C/c1ccc(-c2ccc(S(N)(=O)=O)cc2)o1)c1nc2ccccc2s1	.	2.6*	-0.7	-4.5	14.0	99.3	0.5	150.5	0.2
CCCCCCCCCCCCCCCC[N+](C)(C)CCN(Cc1ccc(OC)cc1)c1ncccn1	.	2.4*	.	87.7*	.	101.5	0.1	144.1	0.0
Cc1ccc(CNC(=O)CCc2c(C)nc3ncnn3c2C)cc1	.	0.0	-1.5	8.4	-1.8	.	.	.	.
Cc1ccc(Oc2ccc(Oc3ccc(C)cc3)nn2)cc1	.	-0.1	-3.6	2.5	6.0	.	.	.	.
CCc1ccc(N2CC(C(=O)OCC(=O)NC3CC3)CC2=O)cc1 (stereo unspecified)	.	0.1	5.8	8.4	-3.5	.	.	.	.
CCOC(=O)CC(=O)Nc1ccccc1C(=O)O	.	0.0	-3.0	1.5	-3.1	.	.	.	.
COc1ccc(C2/C=C\CN(C(=O)Oc3ccccc3)CC(=O)N2Cc2ccc(F)cc2)cc1 (stereo unspecified)	0.5	.	-2.9	10.0	12.7	.	.	.	.
Cc1cc(C)c(-c2noc(C(=O)OC(C)(C)C)c2C(=O)OC(C)(C)C)c(C)c1	.	0.0	-2.1	6.9	3.7	.	.	.	.
O=C(c1ccoc1)N1CCC2(CC1)Oc1ccc(F)cc1C(=O)C21CC(c2ccccc2)=NO1 (stereo unspecified)	0.1	67.1*	-9.8	23.4	-14.0	92.1	95.2*	116.5	43.3*
SMILES	FGF22 binding	Efflux pump mplx	ARFGAP1 inh	Rtt109 HAT inh	ASAP1 GAP inh	Yeast cmpd fluor	Mdr1 pump inh	CaCdr2 efflux inh	Cdr1 pump inh
O=C(c1ccc2c(c1)OCO2)N1CC(=O)N2[C@H](C1)[C@@H](c1ccc(C#CCC3CCCC3)cc1)[C@@H]2CO	-1.0	.	.	.	.	.	.	.	.
O=C(Nc1nccs1)c1cc(-c2ccncc2)nc2ccccc12	0.2	0.2	-6.4	0.7	-5.4	.	.	.	.
Cc1nn(-c2ccccc2)c2c1C(c1ccc([N+](=O)[O-])cc1)N1C(=N2)C(=O)Nc2ccccc21 (stereo unspecified)	0.4	0.2	1.5	-12.1	5.8	98.6	-0.3	86.7	0.1
CCOC(=O)c1ccc(NC(=O)CSc2nc3c(c(=O)n2-c2ccccc2OC)SCC3)cc1	0.2	-0.1	16.9	4.6	7.7	.	.	.	.
CCN(CC)Cc1c(O)ccc2c(=O)c(-c3ccccc3)coc12	-0.2	1.2*	-5.7	-10.7	-0.6	93.3	-0.4	94.0	-0.1
COc1ccc(-c2nc(Cn3c(SCc4ccc(C)cc4)nc4ccncc43)c(C)o2)cc1OC	-0.2	0.4*	-10.6	-4.3	2.4	103.0	0.1	101.8	-0.2
O=C(Nc1cccc(C(F)(F)F)c1)c1cccc(NS(=O)(=O)c2ccc(Br)c(C(=O)O)c2)c1	0.2	0.2	-9.2	9.5	-0.6	.	.	.	.
CC1CN(C(=O)c2ccc(S(=O)(=O)Nc3ccccc3Cl)cc2)CC(C)O1 (stereo unspecified)	0.1	0.2	-3.7	-1.6	-2.2	.	.	.	.
CC(C)NS(=O)(=O)c1ccc(NC(=O)C(C)Oc2ccc(C(=O)c3ccccc3)cc2)cc1 (stereo unspecified)	0.5	-9.2	6.3	4.6	4.9	.	.	.	.
COc1cc(OC)c(OC)cc1/C=N/NC(=O)C[n+]1ccccc1	.	7.6*	5.3	-5.0	11.6	93.4	-0.3	83.1	-0.1
CC1CCCCC12NC(=O)N(CC(=O)Nc1sccc1C(N)=O)C2=O (stereo unspecified)	-0.1	-0.2	-3.0	-12.6	1.2	.	.	.	.
c1ccc(C[C@H]2CN=C(Nc3ccccc3)N2CC2CCC2)cc1	0.1	0.0	-10.8	15.6	1.0	.	.	.	.
O=C(c1ccccn1)N1C[C@H]2[C@@H](c3ccccc31)[C@H](CO)N2C(=O)C1CCOCC1	-0.4	.	.	.	.	.	.	.	.
Cc1cc(Cl)ccc1Oc1ncc(CN2CCN(c3ccccc3)CC2)s1	.	0.5*	-0.7	0.5	-4.9	92.1	0.4	92.0	0.1
COc1ccccc1C(=O)NC(=Nc1nc2ccccc2o1)NC(=O)c1ccccc1OC	-0.3	0.3	-4.5	-3.0	-9.7	.	.	.	.
CN(Cc1ccccc1)S(=O)(=O)c1ccc2c(c1)NC(=O)CC(=O)N2	.	0.0	6.3	-17.5	-1.6	.	.	.	.
CC(C)N(C)CCOC(=O)c1ccccc1Br	.	12.6*	11.2	-13.5	1.7	131.5	2.4	163.5	2.1
O=C(NCCCN1CCCC1=O)c1cccnc1	.	5.9*	2.1	-9.2	-10.1	95.3	-0.3	90.9	-0.4

Assay outcomes from PubChem BioAssay.
